# EBI2 antag – blocks human EBI2 receptor beta-arrestin signaling; AID 651636; inhibition, % at 5 µM; hit rate 0.81% among 360,000; EBI2 beta-arrestin recruitment, luminescence, 7a,25-OHC stimulated; P32249; in the data active = inhibition above about 38%;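 also: enzyme fragment complementation signal reports receptor beta-arrestin coupling in cells; 0% = agonist plus DMSO wells and 100% = wells without agonist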
# CXCR6 inh – inhibitors of human CXCR6 receptor; inhibition, % at 20 µM; hit rate 0.36% among 360,000; O00574; CHO-K1 PathHunter CXCR6 beta-arrestin, luminescence; in the data active = inhibition above about 34%, passing the limit was not always enough;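 also: antagonist mode with CXCL16 agonist at 10 nM final; 0% = 10 nM CXCL16 with DMSO and 100% = unstimulated wells without agonist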
# CCR6 antag – CCR6 (human) receptor antagonism. P51684. CHO-K1 CCR6 PathHunter beta-arrestin, luminescence, CCL20-stimulated. inhibition, % at 20 µM. hit rate 0.49% among 340,000. AID 493098;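 active = compounds whose inhibition of the agonist-driven luminescence signal at 20 µM reaches about 50%, limit read from the data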;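 also: cells stimulated with CCL20 at 14 nM final; plate controls were DMSO with CCL20 for no effect and DMSO without agonist for full effect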
# APJ antagonist – antagonists of human APJ apelin receptor; CHO-K1 APJ beta-arrestin complementation, luminescence; P35414; hit rate 0.32% among 330,000; AID 2521; inhibition, % at 20 µM;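 active = inhibition above about 40% at 20 µM, limit read from the data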;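 also: cells challenged with 10 nM apelin-13 agonist together with compound; plate controls were apelin-13 plus DMSO wells for no effect and DMSO wells lacking apelin-13 for full effect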
# Target sequence (P35414 whole entry, looked up): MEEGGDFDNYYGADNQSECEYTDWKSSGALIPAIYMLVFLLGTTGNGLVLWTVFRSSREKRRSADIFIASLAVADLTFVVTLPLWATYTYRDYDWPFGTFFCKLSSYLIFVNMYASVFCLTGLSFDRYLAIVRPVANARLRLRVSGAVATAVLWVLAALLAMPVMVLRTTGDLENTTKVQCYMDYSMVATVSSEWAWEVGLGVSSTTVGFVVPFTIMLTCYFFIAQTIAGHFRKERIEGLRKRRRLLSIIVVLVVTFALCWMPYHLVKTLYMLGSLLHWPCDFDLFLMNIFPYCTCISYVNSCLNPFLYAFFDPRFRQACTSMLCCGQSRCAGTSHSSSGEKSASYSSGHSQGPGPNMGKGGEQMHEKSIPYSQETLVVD
# APJ agonist – APJ receptor agonism. CHO-K1 APJ PathHunter beta-arrestin, luminescence; 0% DMSO wells, 100% apelin. activation, % at 20 µM. hit rate 0.11% among 330,000;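 active = activation more than six SD over the plate average, tested at 20 µM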;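 also: 0% = DMSO alone and 100% = apelin-13 at 10 nM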
#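 Test system – PathHunter CHO-K1 APJ (AGTRL-1) beta-arrestin reporter cells · Input – 1000 cells/well · Compound – single test compound dose, 20 µM final, 1% DMSO · Times – compound stimulation 90 min at 25 °C, detection 60 min · Technique – beta-gal luminescence · Read-out basis – APJ–arrestin association signal · Control set – negative DMSO alone, positive Apelin-13 at 10 nM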
# EBI2 antag conf – EBI2 (human) antagonism, single concentration confirmation; shares compounds with EBI2 antag; EBI2 beta-arrestin luminescence, 7a,25-OHC antagonism; inhibition, % at 5 µM; hit rate 29% among 2,400; AID 651997;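 active = inhibition of at least 50%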
# EBI2 agonist – activates EBI2, counter-screen for EBI2 antagonists | shares compounds with EBI2 antag | EBI2-expressing cells, agonist mode, luminescence, 60 min; 0% vehicle, 100% 7α,25-dihydroxycholesterol control | activation, % at 5 µM | 2,400 tested, under 10 active;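 active = activation of at least 50%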
# bGal counter – beta-galactosidase inhibition counter-screen; shares compounds with EBI2 antag; purified beta-galactosidase, luminescent Galacton Star, 15 min; inhibition, % at 5 µM; hit rate 1% among 2,400; AID 652176;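 active = replicate-average signal at least 3 plate SD below neutral wells, shown as high inhibition, flagging enzyme-inhibiting false positives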;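 also: 0% = DMSO wells with enzyme and 100% = wells lacking enzyme; higher means stronger loss of beta-gal luminescence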
# An asterisk follows results filed as active; nt = no result given. Sampled rows, rich in hits. Any-hit rate of the full collection: about 1.5%.
SMILES,EBI2 antag,CXCR6 inh,CCR6 antag,APJ antagonist,APJ agonist,EBI2 antag conf,EBI2 agonist,bGal counter
Clc1cccc(Cl)c1/C=C/c1nc2ccccc2[nH]1,13,-5,-4,-2,3,nt,nt,nt
CN1CCN(C(=O)c2cc3ccccc3[nH]2)CC1,13,-10,5,21,-1,nt,nt,nt
Cc1ccc(CON=C2CCN(c3ncc(C(F)(F)F)cc3Cl)CC2)cc1,43*,1,-18,12,0,4,0,-12
Cc1cccc(N2CCN(C(=O)c3ccc4ccccc4c3)CC2C)c1 (configuration not stated),65*,1,11,-2,-2,42,-1,-15
Cc1ccc(-c2nn(-c3ccccc3)cc2C=C2C(=O)CC(C)(C)CC2=O)cc1,53*,-14,-26,-15,6,52*,2,10
N#C/C(=C\c1c[nH]c2ccccc12)C(N)=O,4,-8,-3,-4,-1,nt,nt,nt
COc1ccccc1-c1cc(NC(C)=O)c2ncc(-c3ccc(S(C)(=O)=O)cc3)n2c1,18,4,nt,nt,nt,nt,nt,nt
COc1ccc(CNc2oc(COc3ccc(Cl)cc3)nc2C#N)cc1,42*,-3,22,-13,1,29,0,1
Cn1c(CNc2ccc(Cl)cc2)nc2ccccc21,3,-17,5,-3,-4,nt,nt,nt
Cn1c(=Nc2ccc(N3CCOCC3)cc2)ccc2ccccc21,6,7,-5,-3,0,nt,nt,nt
Cc1cc(C)c2c(=O)n3c(nc2c1)C(Cc1ccccc1)NC(=O)c1cc2ccccc2cc1-3 (configuration not stated),76*,0,nt,nt,nt,38,-2,-11
O=C(Nc1cccc(F)c1)C1CCN(C(=O)c2ccc(Br)cc2)CC1,45*,2,17,-2,-3,21,-2,-8
O=C(c1cccs1)N1CCN(C23CC4CC(CC(C4)C2)C3)CC1,-4,-4,-12,12,1,nt,nt,nt
COc1ccc(C2c3ccc(O)cc3Oc3ncn4nc(-c5ccccn5)nc4c32)cc1 (configuration not stated),47*,-9,9,25,-4,18,0,6
CC(=O)Nc1cccc(-c2cc(NC=O)c3ncc(-c4cccc(C(C)=O)c4)n3c2)c1,54*,1,nt,nt,nt,14,-1,-12
Cc1ccc2cc3cc(C(=O)N4CCN(C(=O)c5ccco5)CC4)sc3nc2c1,63*,2,-12,7,-2,30,-1,-7
O=C(/C=C/c1ccccc1)N1CCC(c2ccccc2)C1 (configuration not stated),64*,-4,5,3,-4,50,0,5
COc1cc(/C=N/NC(=O)CSc2cc(C)c(Br)cc2C)ccc1O,59*,-20,-8,-1,3,9,-1,-14
CCC(=O)Nc1ccccc1C(=O)N1CCOCC1,-9,-4,0,5,-4,nt,nt,nt
Cc1cc(C)c(S(=O)(=O)c2ccc(Cl)cc2C)c(Cl)n1,5,-5,3,-2,-5,nt,nt,nt
COc1ccc(C(c2nnnn2-c2ccc(OC)cc2)N2CCN(C/C=C/c3ccccc3)CC2)cc1 (configuration not stated),63*,8,nt,nt,nt,31,-1,-5
COc1ccc([C@H]2CC(=O)C=C(c3cc(C(F)(F)F)cc(C(F)(F)F)c3)C2)cc1,35,2,1,2,-3,nt,nt,nt
Cc1ccccc1N1CC(C(=O)Nc2ccc(S(=O)(=O)NCC3CCCO3)cc2)CC1=O (configuration not stated),1,2,-10,-1,-4,nt,nt,nt
CCOc1ccc(NCc2nnc(SCC(=O)Nc3nc(-c4ccccc4)cs3)n2-c2ccccc2)cc1,46*,-8,3,-4,-4,23,-1,-19
CN(CC(=O)Nc1ccc(Cl)c(C(F)(F)F)c1)C(=O)COC(=O)C1CC2CCCC(C1)C2=O (configuration not stated),-1,-7,4,10,2,nt,nt,nt
SMILES,EBI2 antag,CXCR6 inh,CCR6 antag,APJ antagonist,APJ agonist,EBI2 antag conf,EBI2 agonist,bGal counter
Cc1c(Nc2nc(-c3ccc(Cl)cc3)cs2)c(=O)n(-c2ccccc2)n1C,-7,2,1,-13,-4,nt,nt,nt
O=C(c1cc2cc(F)ccc2[nH]1)N1CCN(c2cccc(Cl)c2)CC1,61*,-3,5,20,-3,48,-1,0
Cc1cc(OCC(=O)N(C)Cc2ccccc2)cc(C)c1Cl,87*,-1,14,5,-3,65*,1,4
C[C@H]1CN([C@@H](C)CO)C(=O)CCCn2nncc2CO[C@@H]1CN(C)Cc1cccc(C(=O)O)c1,-7,-1,nt,nt,nt,nt,nt,nt
COC(=O)C1CCN(C(=O)/C=C/c2ccccc2)CC1,66*,-2,-11,13,-2,50*,0,7
CC(C)(C)Nc1nc2ccc([N+](=O)[O-])cc2o1,14,10,2,-20,1,nt,nt,nt
Cc1ccc(C(=O)NCc2ccco2)cc1S(=O)(=O)N1CCCCC1,-2,4,14,5,-7,nt,nt,nt
CCCCn1c(N)c(N(CCOC)C(=O)c2ccc(Cl)c(S(=O)(=O)N3CCCCC3)c2)c(=O)[nH]c1=O,3,5,15,18,-5,nt,nt,nt
COc1ccc(S(=O)(=O)N2CCN(C(=O)COc3ccc(C)c(C)c3)CC2)cc1OC,77*,6,3,-7,3,32,-2,-12
Nc1ncnc2c1ncn2[C@@H]1O[C@H](CNCC(O)CO)[C@@H](O)[C@H]1O (some centres not stated),-8,4,19,nt,nt,nt,nt,nt
COCCN(C(=O)c1csnn1)C(C(=O)NC1CCCC1)c1ccc(C)cc1 (configuration not stated),6,5,9,16,-2,nt,nt,nt
O=C(c1ccccc1)N1CCN(Cc2ccc3c(c2)OCO3)CC1,13,-1,-2,7,-3,nt,nt,nt
COc1ccc(C(=O)NC(=S)Nc2cc3oc4ccccc4c3cc2OC)cc1,48*,-12,1,0,12,36,0,8
COc1ccccc1CNC(=O)CSc1ccc(Br)cc1,45*,-9,4,2,0,24,1,5
CCN1CCN(c2ccc(N3CCN(C(=O)c4ccc(Br)o4)CC3)nn2)CC1,-15,-6,4,-3,-1,nt,nt,nt

# Screening results deposited in PubChem by Sanford-Burnham Center for Chemical Genomics.
